PubChem BioAssay
Inconclusive results are not listed. The source made the active and inactive calls.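 Rule for the calls, unless noted: active = viability increase at or above a cutoff of the median across tested compounds plus 3 SD (cut at about 8.5% in these data, passing the limit was not always enough); inconclusive = some gains above the cutoff, reason not given; inactive = the rest.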

Assays:
[1] = OD615 S. cerevisiae growth inhibition, permissive medium, pilot counter-assay, permissive growth control for S. cerevisiae lifespan shortening project (AID 705;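 active = growth inhibition above 25% in both replicates, a cutoff set 3 SD above the mean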); settings: OD615, 24 h, at 10 µM, active compounds read high
How it was run: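 assay system = Saccharomyces cerevisiae strain carrying genetically modified DeaD replicative-lifespan system | technique = absorbance (optical density) at 615 nm | buffer or medium = permissive raffinose/galactose medium | timing = cells pre-grown 4 h, then 24 h compound exposure, 30 °C humidified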

[2] = Restrictive medium S. cerevisiae growth inhibition, OD615, pilot screen of yeast lifespan reduction project, restrictive growth control (AID 706;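 active = growth inhibition above a set limit, 3 SD over mean compound inhibition, in both replicates, cut at about 43% in these data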;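 note: modified DeaD lifespan yeast strain shifted to restrictive glucose medium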); settings: OD615, 48 h, at 10 µM, active compounds read high
How it was run: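 System: modified S. cerevisiae. Buffer or medium: CSMM-D glucose medium. Incubation: 4 h pre-growth plus 48 h compound exposure, 30 °C. Detection: absorbance (optical density) measured at 615 nm.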

[3] = viability gain of MRP-1-high H69AR cells under doxorubicin, pilot screen, MRP-1 activator project, CellTiter-Glo, duplicate (AID 807); settings: H69AR viability with doxorubicin, CellTiter-Glo luminescence; at 10 µM; active compounds read high;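 note: compound pretreatment 18-22 h then 72 h combined with doxorubicin; 0% = doxorubicin alone and 100% = vehicle without doxorubicin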
[4] = growth suppression of beta-catenin knockout HCT116, pilot screen, human colon tumor cells (AID 823;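 active = cell viability at or below a set limit in both duplicate runs, the limit being the all-compound median minus 4 SD, cut at about 23% in these data, passing the limit was not always enough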;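 note: 0% = wells killed by 20 µM Hyamine and 100% = untreated DMSO cell wells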); settings: CellTiter-Glo, 60 h, at 10 µM, active compounds read low
[5] = inhibitors of the yeast RAM network, pilot screen, dse1pr::URA3 reporter, 5-FOA selection (AID 869;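 active = inhibition over a set limit, the all-compound mean plus 3 SD, in both replicate runs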;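 note: 0% = DMSO wells with no growth and 100% = 10 µM 1-NA-PP1 with full growth; RAM network block rescues cells from 5-FOA so hits raise OD615 growth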); settings: S. cerevisiae dse1pr::URA3 5-FOA growth, OD615, 2 d; at 10 µM; active compounds read high; strain carries analog-sensitive mutant Cbk1 kinase
[6] = RAM signaling pathway blockade in yeast – S. cerevisiae, Pdr1DBD-CYC8 efflux-inhibited sensitized strain, primary screen (AID 1298;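 active = RAM network inhibition above 8.4% in each of two replicates, 3 SD over the compound average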;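 note: 0% = DMSO untreated cells without growth and 100% = 10 µM 1-NA-PP1 full growth; higher means more yeast growth rescued from 5-FOA killing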); settings: S. cerevisiae cbk1-as DSE1-URA3 strain, 5-FOA growth OD615, 2 d; at 50 µM; active compounds read high
[7] = growth suppression of PTEN-deleted HCT116, pilot screen, cell-based, HCT116 clonal line, CellTiter-Glo (AID 824;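 active = viability at or below 27.92% in each of two runs, the all-compound median minus 4 SD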;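 note: 0% = 20 µM Hyamine control and 100% = vehicle cell control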); settings: 60 h, at 10 µM, active compounds read low

CCSc1oc(-c2ccco2)nc1S(=O)(=O)c1ccc(F)cc1
inactive: growth inhibition [1] -15.7% | growth inhibition [2] -4.69% | viability increase [3] -3.11% | viability [4] 79% | inhibition [5] 0.335% | RAM network inhibition [6] 5.09%

O=C(N=c1nc2ccccn2s1)c1ccccc1
inactive: growth inhibition [1] -6.95% | growth inhibition [2] 6.63% | viability increase [3] -7.06% | viability [4] 71.6% | inhibition [5] 3.28% | RAM network inhibition [6] 6.13%

O=C(Nc1ccc(Br)cc1Cl)c1cnccn1
inactive: growth inhibition [1] 1.88% | growth inhibition [2] -0.415% | viability increase [3] -0.71% | viability [4] 84.1% | inhibition [5] 1.97% | RAM network inhibition [6] 2.32%

O=C1C(Cl)=C(Nc2ccccc2O)C(=O)N1c1ccccc1
inactive: growth inhibition [1] -42% | growth inhibition [2] -9.91% | viability increase [3] -6.15% | viability [4] 81.7% | inhibition [5] 2.32% | RAM network inhibition [6] 5.61%

OC(COCc1cccs1)CN1CCN(c2ccccn2)CC1 (stereo not drawn)
inactive: growth inhibition [1] -19.5% | growth inhibition [2] -7.78% | viability increase [3] -1.3% | viability [4] 101% | inhibition [5] 2.32% | RAM network inhibition [6] 4.89%

CCC1SC2=NC(C)=C(C(=O)OC)C(c3ccc(C(=O)OC)cc3)N2C1=O (stereo not drawn)
inactive: growth inhibition [1] 6.67% | growth inhibition [2] 35.7% | viability increase [3] 3.25% | viability [4] 101% | inhibition [5] 1.47% | RAM network inhibition [6] 9.87%

Cc1c(C(=O)NCc2ccccc2)oc2ccc(S(=O)(=O)N3CCC4(CC3)OCCO4)cc12
inactive: growth inhibition [1] 5.31% | growth inhibition [2] 2.71% | viability increase [3] -4.5% | viability [7] 66.5% | inhibition [5] 3.6% | RAM network inhibition [6] 2.96%

O=C(CSc1nc(-c2ccncc2)nn1CC(=O)N1CCCCC1)NC1CCCC1
inactive: growth inhibition [1] -4.01% | growth inhibition [2] -16.2% | viability increase [3] -4.19% | viability [7] 88% | inhibition [5] 1.07% | RAM network inhibition [6] -1.59%

Cc1cccc(N2CCN(C(=O)c3ccc(NC(=O)C4CCCO4)cc3)CC2C)c1 (stereo not drawn)
inactive: growth inhibition [1] -10.9% | growth inhibition [2] 6.01% | viability increase [3] -2.33% | viability [4] 105% | inhibition [5] 1.11% | RAM network inhibition [6] 4.83%

COC(=O)CCc1nc2ccccc2[nH]c1=O
inactive: growth inhibition [1] -6.03% | growth inhibition [2] -5.04% | viability increase [3] -0.31% | viability [7] 100% | inhibition [5] 1.4% | RAM network inhibition [6] 2.15%

C=CCOC(=O)CCCC(=O)NC1CCCCC1
inactive: growth inhibition [1] -26.9% | growth inhibition [2] 5.64% | viability increase [3] -0.4% | viability [4] 95.6% | inhibition [5] 1.58% | RAM network inhibition [6] 4.88%

CC(=O)c1ccc(C(=O)Nc2nnc(-c3ccc(Cl)cc3)o2)cc1
inactive: growth inhibition [1] -1.45% | growth inhibition [2] 17% | viability increase [3] -3.75% | RAM network inhibition [6] 2.8%
active: viability [7] 22.3%

COc1cc(NC(=O)COc2ccc(-n3cnnn3)cc2)c(OC)cc1Cl
inactive: growth inhibition [1] -3.27% | growth inhibition [2] -5.83% | viability increase [3] -5.31% | viability [7] 46.9% | inhibition [5] 2.55% | RAM network inhibition [6] 2.93%

COc1ccc(S(=O)(=O)C(C#N)c2nc3ccccc3nc2N2CCC(C)CC2)cc1 (stereo not drawn)
inactive: growth inhibition [1] -12.1% | growth inhibition [2] -14.1% | viability increase [3] -4.72% | viability [7] 87.9% | inhibition [5] 3.85% | RAM network inhibition [6] 8.8%

c1ccc(CSc2nnc3c(n2)OC(c2ccco2)Nc2ccccc2-3)cc1 (stereo not drawn)
inactive: growth inhibition [1] -10.6% | growth inhibition [2] 2.27% | viability increase [3] -4.19% | viability [7] 88.8% | inhibition [5] 0.38% | RAM network inhibition [6] 7.16%

Cc1nc2nc(SCC(=O)N3CCOCC3)nn2c(C)c1Cc1c(F)cccc1Cl
inactive: growth inhibition [1] -2.75% | growth inhibition [2] 34% | viability increase [3] -6.91% | viability [4] 88.4% | inhibition [5] 0.35% | RAM network inhibition [6] 3.17%

CN(C)c1ccc(C(=O)Nc2ccc(S(=O)(=O)NC3=NCCCCC3)cc2)cc1
inactive: growth inhibition [1] -6.28% | growth inhibition [2] -8.65% | viability increase [3] -3.44% | viability [7] 99.4% | inhibition [5] 1.61% | RAM network inhibition [6] 3.12%

COc1ccc(CNC(=O)c2ccc(NC(=O)C3CCCO3)cc2)cc1 (stereo not drawn)
inactive: growth inhibition [1] -16.3% | growth inhibition [2] -0.99% | viability increase [3] 0.75% | viability [4] 98.6% | inhibition [5] 2.87% | RAM network inhibition [6] 8.83%

CN(C(=O)c1ccc(NC(=O)c2cnccn2)cc1)C1CCCCC1
inactive: growth inhibition [1] 2.12% | growth inhibition [2] 7.4% | viability increase [3] -1.47% | viability [4] 99.9% | inhibition [5] 0.62% | RAM network inhibition [6] 6.39%

C(=N\n1cnnc1)/c1ccc(N2CCOCC2)s1
inactive: growth inhibition [1] -13.4% | growth inhibition [2] -3.46% | viability increase [3] -1.47% | viability [4] 89.8% | inhibition [5] 4.36% | RAM network inhibition [6] 8.67%

O=C(Nc1ccc2c(c1)OCCO2)c1ccc(NC(=O)C2CCCO2)cc1 (stereo not drawn)
inactive: growth inhibition [1] -10.9% | growth inhibition [2] -3.79% | viability increase [3] -0.87% | viability [4] 72.7% | inhibition [5] 2.04% | RAM network inhibition [6] 3.27%

CCOC(=O)CNC(=O)c1cn(CC)c(=O)c2cc(OC)c(OC)cc12
inactive: growth inhibition [1] -14.4% | growth inhibition [2] -5.67% | viability increase [3] -2.48% | viability [4] 103% | inhibition [5] 2.65% | RAM network inhibition [6] 2.7%

COc1ccccc1CC(=O)Nc1ccc(-c2nnc(-c3ccco3)o2)cc1
inactive: growth inhibition [1] -3.64% | growth inhibition [2] 8.35% | viability increase [3] -2.58% | viability [7] 77.7% | RAM network inhibition [6] 8.02%

CCc1cc(=O)oc2cc(OCC(=O)OC)c(Cl)cc12
inactive: growth inhibition [1] -4.85% | growth inhibition [2] 1.34% | viability increase [3] -2.39% | viability [7] 101% | inhibition [5] 0.695% | RAM network inhibition [6] 4.51%

O=C(NCc1cccnc1)NC1(C(F)(F)F)Oc2ccccc2O1
inactive: growth inhibition [1] 4.4% | growth inhibition [2] 5.9% | viability increase [3] -5.46% | viability [7] 67.2% | inhibition [5] 0.81% | RAM network inhibition [6] 3.16%

Cc1cc(NC(=O)COC(=O)C2CCN(S(=O)(=O)c3ccc(Cl)cc3)CC2)no1
inactive: growth inhibition [1] 4.11% | growth inhibition [2] -2.37% | viability increase [3] -2.01% | viability [7] 98.9% | inhibition [5] 1.19% | RAM network inhibition [6] 1.38%

COc1cc2c(cc1NC(C)=O)CCCC2
inactive: growth inhibition [1] -5.3% | growth inhibition [2] -0.3% | viability increase [3] -4.13% | viability [7] 100% | inhibition [5] 1.28% | RAM network inhibition [6] 1.23%

COc1ccc(N2CCN(CCCNC(=O)CCCn3c(=O)[nH]c4ccsc4c3=O)CC2)cc1
inactive: growth inhibition [1] -10.8% | growth inhibition [2] -8.79% | viability increase [3] -1.23% | viability [4] 94% | inhibition [5] 2.75% | RAM network inhibition [6] 9.35%

CCn1nc(CC(=O)Nc2ccc(-n3cnnn3)c(C)c2)c2ccccc2c1=O
inactive: growth inhibition [1] -14.8% | growth inhibition [2] -10.9% | viability increase [3] -4.37% | viability [4] 90.3% | inhibition [5] 0.6% | RAM network inhibition [6] 5.97%

O=C(CS(=O)(=O)c1cn(Cc2cccc(F)c2)c2ccccc12)N1CCCCC1
inactive: growth inhibition [1] -12.9% | growth inhibition [2] -2.79% | viability increase [3] -3.96% | viability [4] 73.2% | inhibition [5] 2.04% | RAM network inhibition [6] 3.64%

CC(C)(Oc1ccc(Cl)cc1)C(=O)OCC(=O)N1CCCC1
inactive: growth inhibition [1] -8.95% | growth inhibition [2] -11% | viability increase [3] -2.58% | viability [7] 96.5% | inhibition [5] 0.455% | RAM network inhibition [6] -1.13%

COc1ccc(NC2CS(=O)(=O)CC2NCc2ccco2)cc1 (stereo not drawn)
inactive: growth inhibition [1] 3.62% | growth inhibition [2] -15.4% | viability increase [3] -4.04% | viability [7] 96.2% | inhibition [5] 1.94% | RAM network inhibition [6] 4.2%

O=C(Nc1cccnc1)c1ccc(CN2CCc3ccccc3C2)cc1
inactive: growth inhibition [1] -3.88% | growth inhibition [2] -5.93% | viability increase [3] -2.11% | viability [7] 93.3% | inhibition [5] 2.54% | RAM network inhibition [6] 2.06%

Cc1cc(C)c(C)c(S(=O)(=O)Nc2ccccc2C(=O)NCCCn2ccnc2)c1C
inactive: growth inhibition [1] -28% | growth inhibition [2] 12.5% | viability increase [3] -5.57% | viability [4] 70.2% | inhibition [5] 0.75% | RAM network inhibition [6] 0.27%

Cn1nnc2c(NCc3ccco3)nccc21
inactive: growth inhibition [1] -26% | growth inhibition [2] -1.62% | viability increase [3] -4.4% | viability [4] 96.6% | inhibition [5] 3.05% | RAM network inhibition [6] 0.93%

CCOc1cc(CNC(=O)CN2C(=O)c3ccccc3S2(=O)=O)ccc1OC
inactive: growth inhibition [1] -22.6% | growth inhibition [2] -10.7% | viability increase [3] -0.6% | viability [4] 98.1% | inhibition [5] 1.69% | RAM network inhibition [6] 0.32%

CC1(C)OC(=O)C(=C2CCCN2)C(=O)O1
inactive: growth inhibition [1] 0.65% | growth inhibition [2] -5.36% | viability increase [3] -1.34% | viability [4] 105% | inhibition [5] 0.815% | RAM network inhibition [6] 6.12%

COc1ccc(-c2cc(NCCc3ccncc3)n3ncnc3n2)cc1
inactive: growth inhibition [1] -9.14% | growth inhibition [2] 14.2% | viability increase [3] -4.7% | viability [4] 95.2% | inhibition [5] 0.97% | RAM network inhibition [6] 7.01%

COc1ccc(C(=O)NC(C)c2nc3ccccc3[nH]2)cc1OC (stereo not drawn)
inactive: growth inhibition [1] -9.91% | growth inhibition [2] -3.65% | viability increase [3] -1.84% | viability [7] 97.9% | inhibition [5] 2.15% | RAM network inhibition [6] 4.78%

CS(=O)(=O)N(CC(=O)N1CCN(c2ccccc2F)CC1)c1cc(C(F)(F)F)ccc1Cl
inactive: growth inhibition [1] 1.93% | growth inhibition [2] 0.015% | viability increase [3] 0.43% | viability [7] 88.3% | inhibition [5] -0.485% | RAM network inhibition [6] 0.87%
